Reference: ChEMBL document CHEMBL4387734, “Design and synthesis of a novel series of cyanoindole derivatives as potent γ-secretase modulators” (Bioorg Med Chem Lett, 2019)
≈ marks a conversion by molar mass, not a printed value.

Assays:
[1] = Inhibition of gamma secretase in mouse Neuro2 cells expressing endogenous levels of amyloid precursor protein assessed as reduction in Abeta42 levels incubated for 18 hrs by sandwich ELISA; format: cell-based
In short: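 IC50 as concentration reducing Aβ42 by 50%; mean of at least 2 determinations; mouse assay.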

[2] = Drug concentration in mouse brain at 30 mg/kg, po measured after 4 hrs by LC/MS/MS method; format: ADME, organism-based; details: read-out: Drug uptake
In short: (§1)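 Mice dosed orally at 30 mg/kg; plasma and brain sampled 4 h post-dose; compound quantified by qualified research LC–MS/MS; brain/plasma ratio at 4 h.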

[3] = Drug concentration in mouse plasma at 30 mg/kg, po measured after 4 hrs by LC/MS/MS method; format: ADME, organism-based; in short: as §1
Mus musculus [4] = assay: In vivo inhibition of gamma secretase in mouse assessed as assessed as reduction in Abeta42 levels in brain at 30 mg/kg, po measured after 4 hrs relative to control; format: functional
[5] = Free drug concentration in mouse brain; format: ADME, tissue-based; details: in vivo
In short: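 Free brain concentration calculated as fu,b × total brain level (μM), mouse 30 mg/kg p.o., 4 h.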

[6] = Lipophilicity, log P of the compound; format: physicochemical; details: octanol/water
[7] = Metabolic stability in human liver microsomes assessed as compound metabolism at 1 uM incubated for 15 mins; format: ADME, Microsome; details: read-out: Drug metabolism
In short: (§2)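 Compound at 1 μM incubated 15 min with human, mouse or dog liver microsomes; percent metabolized reported.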

[8] = Metabolic stability in mouse liver microsomes assessed as compound metabolism at 1 uM incubated for 15 mins; format: ADME, Microsome; details: read-out: Drug metabolism; in short: as §2
[9] = Metabolic stability in dog liver microsomes assessed as compound metabolism at 1 uM incubated for 15 mins; format: ADME, Canis lupus familiaris, Microsome; details: read-out: Drug metabolism; in short: as §2
Cytochrome P450 2D6 = Cytochrome P450 2D6 (Homo sapiens, UniProt P10635); assay: Inhibition of CYP2D6 (unknown origin); format: ADME
Cytochrome P450 2C9 = Cytochrome P450 2C9 (Homo sapiens, UniProt P11712); assay: Inhibition of CYP2C9 (unknown origin); format: ADME
Cytochrome P450 2C19 = Cytochrome P450 2C19 (Homo sapiens, UniProt P33261); assay: Inhibition of CYP2C19 (unknown origin); format: ADME
[10] = target: Voltage-gated inwardly rectifying potassium channel KCNH2 (Homo sapiens, UniProt Q12809); assay: Inhibition of human ERG by receptor binding assay
In short: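 Receptor binding on human hERG channel; IC50 reported.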

hERG (KCNH2) = hERG (KCNH2) (Homo sapiens, UniProt Q12809); assay: Inhibition of human ERG assessed as inhibition of IKr current at 3 uM by patch express assay
In short: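 Human ERG: percent inhibition of IKr current at 3 μM.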

[11] = Kinetic solubility of the compound in pH 7.4 buffer; format: physicochemical; details: read-out: Kinetic_solubility
Cytochrome P450 3A4 = Cytochrome P450 3A4 (Homo sapiens, UniProt P08684); assay: Activation of CYP3A4 (unknown origin) using midazolam; format: ADME
[12] = Ratio of drug concentration in brain to plasma of mouse at 30 mg/kg, po measured after 4 hrs by LC/MS/MS method; format: ADME, organism-based; details: read-out: BPR; in short: as §1
[13] = Fraction of unbound in rat brain
Mus musculus [14] = assay: In vivo inhibition of gamma secretase in mouse increase in Abeta38 levels in brain at 30 mg/kg, po measured after 4 hrs relative to control; parameters: scale not given: the % may be the effect or the level left
Gamma-secretase = assay: Inhibition of gamma secretase in human SKNBE2 cells expressing human APP695 assessed as reduction in Abeta42 levels incubated for 18 hrs by sandwich ELISA
[15] = target: Gamma-secretase (Homo sapiens) (UniProt Q96BI3+Q9NZ42+Q8WW43+P49768+Q92542+P49810); assay: Inhibition of gamma secretase in human SKNBE2 cells expressing human APP695 assessed as increase in Abeta38 levels at 10 uM incubated for 18 hrs by sandwich ELISA; format: cell-based; parameters: scale not given: the % may be the effect or the level left

Cytochrome P450 2D6, sequence (P10635 whole entry): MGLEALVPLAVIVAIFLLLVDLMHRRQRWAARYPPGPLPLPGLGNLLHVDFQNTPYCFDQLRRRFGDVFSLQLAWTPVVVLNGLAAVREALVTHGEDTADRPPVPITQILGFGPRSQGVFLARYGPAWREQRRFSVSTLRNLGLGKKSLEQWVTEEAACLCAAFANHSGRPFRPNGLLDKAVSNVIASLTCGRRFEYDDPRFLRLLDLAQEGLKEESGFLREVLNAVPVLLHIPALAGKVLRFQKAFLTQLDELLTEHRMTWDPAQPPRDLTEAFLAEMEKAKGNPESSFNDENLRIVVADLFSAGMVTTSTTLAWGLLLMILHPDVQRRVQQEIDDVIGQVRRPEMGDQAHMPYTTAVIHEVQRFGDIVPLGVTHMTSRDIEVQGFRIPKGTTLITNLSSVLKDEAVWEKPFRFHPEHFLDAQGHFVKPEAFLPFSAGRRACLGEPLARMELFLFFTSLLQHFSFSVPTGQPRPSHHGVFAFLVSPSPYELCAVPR
Cytochrome P450 3A4, sequence (P08684 whole entry): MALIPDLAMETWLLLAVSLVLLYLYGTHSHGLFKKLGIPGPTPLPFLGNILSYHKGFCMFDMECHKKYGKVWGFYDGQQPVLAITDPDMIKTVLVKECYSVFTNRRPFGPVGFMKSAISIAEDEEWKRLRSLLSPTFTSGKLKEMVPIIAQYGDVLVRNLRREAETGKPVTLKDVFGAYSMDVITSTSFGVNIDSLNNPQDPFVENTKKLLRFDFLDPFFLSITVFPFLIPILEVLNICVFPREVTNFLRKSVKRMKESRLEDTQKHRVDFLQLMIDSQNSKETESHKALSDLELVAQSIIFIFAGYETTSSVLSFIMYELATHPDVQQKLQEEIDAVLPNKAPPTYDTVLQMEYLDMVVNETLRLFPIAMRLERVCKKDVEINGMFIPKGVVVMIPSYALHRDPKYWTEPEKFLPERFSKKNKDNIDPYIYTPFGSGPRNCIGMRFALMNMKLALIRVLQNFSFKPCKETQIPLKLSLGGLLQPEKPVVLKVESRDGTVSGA
Cytochrome P450 2C19, sequence (P33261 whole entry): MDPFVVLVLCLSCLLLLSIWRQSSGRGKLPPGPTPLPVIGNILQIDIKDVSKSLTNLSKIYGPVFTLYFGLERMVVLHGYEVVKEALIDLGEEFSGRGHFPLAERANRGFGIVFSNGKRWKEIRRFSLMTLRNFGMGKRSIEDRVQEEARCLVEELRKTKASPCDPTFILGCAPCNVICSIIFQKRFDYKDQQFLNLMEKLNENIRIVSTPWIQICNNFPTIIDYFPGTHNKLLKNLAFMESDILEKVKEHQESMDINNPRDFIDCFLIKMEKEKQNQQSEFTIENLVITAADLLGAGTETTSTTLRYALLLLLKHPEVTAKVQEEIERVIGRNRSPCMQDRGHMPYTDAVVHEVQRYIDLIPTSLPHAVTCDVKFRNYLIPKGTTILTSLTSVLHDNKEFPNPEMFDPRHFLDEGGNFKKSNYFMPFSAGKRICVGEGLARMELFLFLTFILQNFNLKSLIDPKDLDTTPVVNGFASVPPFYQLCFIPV
Cytochrome P450 2C9, sequence (P11712 whole entry): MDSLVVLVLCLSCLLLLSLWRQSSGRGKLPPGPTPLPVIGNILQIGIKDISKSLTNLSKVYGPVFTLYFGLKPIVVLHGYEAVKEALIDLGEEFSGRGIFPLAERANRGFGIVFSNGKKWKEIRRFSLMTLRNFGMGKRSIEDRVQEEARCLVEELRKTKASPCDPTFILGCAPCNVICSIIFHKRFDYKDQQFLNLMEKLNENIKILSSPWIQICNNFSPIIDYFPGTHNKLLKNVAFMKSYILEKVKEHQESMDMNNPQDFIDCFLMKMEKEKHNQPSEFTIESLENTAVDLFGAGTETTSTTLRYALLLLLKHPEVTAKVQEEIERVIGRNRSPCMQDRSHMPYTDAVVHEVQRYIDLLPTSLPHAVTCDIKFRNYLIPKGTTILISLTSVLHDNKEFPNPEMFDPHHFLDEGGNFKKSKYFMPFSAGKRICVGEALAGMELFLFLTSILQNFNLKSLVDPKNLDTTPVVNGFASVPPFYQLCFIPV
Voltage-gated inwardly rectifying potassium channel KCNH2, sequence (Q12809 whole entry): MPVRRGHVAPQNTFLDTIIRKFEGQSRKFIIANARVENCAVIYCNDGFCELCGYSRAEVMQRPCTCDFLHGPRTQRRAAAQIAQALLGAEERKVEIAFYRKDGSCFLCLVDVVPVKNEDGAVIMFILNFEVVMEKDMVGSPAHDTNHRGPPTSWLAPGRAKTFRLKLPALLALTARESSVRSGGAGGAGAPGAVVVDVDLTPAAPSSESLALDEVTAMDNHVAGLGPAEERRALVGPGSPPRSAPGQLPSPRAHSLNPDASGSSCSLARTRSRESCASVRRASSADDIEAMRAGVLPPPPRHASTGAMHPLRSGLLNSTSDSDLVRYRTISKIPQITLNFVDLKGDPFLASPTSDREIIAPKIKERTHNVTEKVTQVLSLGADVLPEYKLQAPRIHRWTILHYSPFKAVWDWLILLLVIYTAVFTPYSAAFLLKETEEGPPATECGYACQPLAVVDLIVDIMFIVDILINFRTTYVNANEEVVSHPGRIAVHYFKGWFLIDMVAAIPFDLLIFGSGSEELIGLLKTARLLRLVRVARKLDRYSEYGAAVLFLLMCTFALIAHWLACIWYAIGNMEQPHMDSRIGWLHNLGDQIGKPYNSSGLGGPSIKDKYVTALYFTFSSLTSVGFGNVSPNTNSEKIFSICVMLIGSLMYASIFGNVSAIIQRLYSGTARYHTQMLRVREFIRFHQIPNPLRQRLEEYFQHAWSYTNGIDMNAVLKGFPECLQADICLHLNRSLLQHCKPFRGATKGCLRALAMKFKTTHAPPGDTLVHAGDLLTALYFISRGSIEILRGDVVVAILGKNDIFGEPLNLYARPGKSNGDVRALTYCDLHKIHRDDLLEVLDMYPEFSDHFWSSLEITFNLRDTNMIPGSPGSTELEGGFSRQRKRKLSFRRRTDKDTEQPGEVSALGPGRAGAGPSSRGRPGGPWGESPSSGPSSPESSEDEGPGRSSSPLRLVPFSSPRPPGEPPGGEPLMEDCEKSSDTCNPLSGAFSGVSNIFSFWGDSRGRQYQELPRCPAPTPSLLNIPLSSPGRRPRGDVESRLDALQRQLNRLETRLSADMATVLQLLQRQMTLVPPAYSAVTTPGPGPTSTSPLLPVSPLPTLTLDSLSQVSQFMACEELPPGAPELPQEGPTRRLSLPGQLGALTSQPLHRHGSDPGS
hERG (KCNH2), sequence (Q12809 whole entry): as above

SMILES | IC50 [1] [nM] | concentration at 4 h [2] [µM] | concentration at 4 h [3] [µM] | inhibition in vivo at 30 mg/kg (Mus musculus [4]) [%] | Activity (Mus musculus [14]) [%] | IC50 (Gamma-secretase) [nM] | other results
COc1nc(-c2nc(Nc3cc(F)cc(C(F)(F)F)c3)n(C)n2)ccc1-n1cnc(C)c1 | 49 | 14 | 17.8 | 55 | 53 | 19 | Drug uptake(free) [5]: 0.069 µM; logP [6]: 4.24; metabolised at 0.25 h, 1 µM [7]: 4%; metabolised at 0.25 h, 1 µM [8]: 0%; metabolised at 0.25 h, 1 µM [9]: 10%; IC50 (Cytochrome P450 2D6): 16000 nM; IC50 (Cytochrome P450 2C9): 12300 nM; IC50 (Cytochrome P450 2C19): 22100 nM; IC50 [10]: > 10000 nM; inhibition at 3 µM (hERG (KCNH2)): 52%; solubility kinetic [11]: 39 µM (≈ 17.4 µg/mL); Activity (Cytochrome P450 3A4): Active; Kp at 4 h [12]: 0.8; Fu [13]: 0.5%
COc1cc(Nc2cccn3cc(-c4ccc(F)cc4)nc23)ccc1-n1cnc(C)c1 | 182 |  |  |  |  |  | 
COc1c(C#N)ccc2[nH]c(-c3cn4c(n3)[C@@H](c3ccccc3C(F)(F)F)OCC4)cc12 | 251 |  |  |  |  | 347 | 
COc1cc(/C=C/c2nc3n(n2)CCC[C@H]3c2ccccc2C(F)(F)F)ccc1C#N | 275 |  |  |  |  |  | 
COc1c(C#N)ccc2[nH]c(-c3cn4c(n3)[C@H](c3ccccc3Cl)OCC4)cc12 | 23 | 23.8 | 8.3 | 60 | 61 | 26 | Drug uptake(free) [5]: 0.112 µM; Fu [13]: 0.47%
COc1c(C#N)ccc2[nH]c(-c3cn4c(n3)C(C(C)c3ccc(F)cc3)OCC4)cc12 (stereo unspecified) | 339 |  |  |  |  | 219 | 
COc1c(C#N)ccc2[nH]c(-c3cn4c(n3)C(c3ccccc3Cl)CC(C)(O)C4)cc12 (stereo unspecified) |  |  |  |  |  | 22 | 
N#Cc1ccc2cc(-c3nc4n(n3)CCCC4c3ccccc3C(F)(F)F)[nH]c2c1 (racemic) | 8500 |  |  |  |  | 3980 | 
Cc1cn(-c2ccc3[nH]c(-c4nc5n(n4)CCCC5c4ccccc4C(F)(F)F)cc3c2)cn1 (stereo unspecified) | 46 |  |  |  |  |  | 
N#Cc1ccc2[nH]c(-c3nc4n(n3)CCCC4c3ccccc3C(F)(F)F)cc2c1 (racemic) | 186 |  |  |  |  | 117 | 
COc1nc(/C=C/c2nc3n(n2)CCC[C@H]3c2ccccc2C(F)(F)F)ccc1-n1cnc(C)c1 [E-2212] | 11 |  |  |  |  |  | 
COc1c(C#N)ccc2[nH]c(-c3cn4c(n3)C(c3ccc(F)cc3C)CCC4)cc12 (racemic) | 50 | 1.9 | 4.5 | 51 | 17 | 112 | 
COc1c(C#N)ccc2[nH]c(-c3nc4n(n3)CCO[C@H]4c3cccc(F)c3C)cc12 | 19 | 5.5 | 2.5 | 33 | 60 | 31 | Drug uptake(free) [5]: 0.009 µM; Fu [13]: 0.17%
COc1c(C#N)ccc2[nH]c(-c3cn4c(n3)C(c3ccccc3Cl)CC(O)(CO)C4)cc12 (stereo unspecified) |  |  |  |  |  | 39 | 
COc1c(C#N)ccc2[nH]c(-c3nc4n(n3)CCO[C@H]4c3ccc(F)cc3C)cc12 | 34 | 1.71 | 1.52 | 5 | -12 | 32 | 
COc1c(C#N)ccc2[nH]c(-c3nc4n(n3)CCO[C@H]4c3ccccc3C(F)(F)F)cc12 | 42 | 10.5 | 5.4 | 46 | 39 | 45 | 
COc1c(C#N)ccc2[nH]c(-c3nc4n(n3)CCO[C@H]4c3cc(C(F)(F)F)ccc3F)cc12 | 107 |  |  |  |  | 98 | 
COc1c(C#N)ccc2[nH]c(-c3cn4c(n3)[C@H](c3ccccc3Cl)O[C@H](C)C4)cc12 |  |  |  |  |  | 17 | 
COc1c(C#N)ccc2[nH]c(-c3nc4n(n3)CCOC4c3ccccc3C(F)(F)F)cc12 (racemic) | 41 |  |  |  |  | 72 | 

SMILES | IC50 [1] [nM] | concentration at 4 h [2] [µM] | concentration at 4 h [3] [µM] | inhibition in vivo at 30 mg/kg (Mus musculus [4]) [%] | Activity (Mus musculus [14]) [%] | IC50 (Gamma-secretase) [nM] | other results
COc1c(C#N)ccc2[nH]c(-c3nc4n(n3)CCO[C@H]4c3cccc(F)c3C(F)(F)F)cc12 | 59 | 9.6 | 1.7 | 2 | 19 | 59 | Drug uptake(free) [5]: 0.009 µM; Fu [13]: 0.09%
Cc1cn(-c2ccc3[nH]c(-c4nc(-c5cccc(C(F)(F)F)c5)n(C)n4)cc3c2)cn1 | 85 |  |  |  |  |  | 
COc1c(C#N)ccc2[nH]c(-c3nc4n(n3)CCCC4c3ccccc3C(F)(F)F)cc12 (racemic) | 36 to 38 |  |  |  |  | 36 | 
Cn1c(-c2nc3n(n2)CCCC3c2ccccc2C(F)(F)F)cc2cc(C#N)ccc21 (racemic) | > 10000 |  |  |  |  | 4000 | 
COc1cc2[nH]c(-c3nc4n(n3)CCCC4c3ccccc3C(F)(F)F)cc2cc1C#N (racemic) | 166 |  |  |  |  | 107 | 
COc1c(C#N)ccc2[nH]c(-c3cn4c(n3)[C@H](c3c(F)cccc3C(F)(F)F)OCC4)cc12 | 42 | 18.7 | 11.3 | 40 | 136 | 36 | 
COc1c(C#N)ccc2[nH]c(-c3cn4c(n3)[C@H](c3ccccc3Cl)O[C@@H](C)C4)cc12 |  |  |  |  |  | 66 | 
COc1nc(Nc2cccc3c2nc(-c2cccc(C(F)(F)F)c2)n3C)ccc1-n1cnc(C)c1 | 7 |  |  |  |  |  | 
N#Cc1ccc(Nc2nc(Cc3c(Cl)cccc3Cl)cc(NCC(O)c3ccccc3)n2)cc1 (stereo unspecified) | 1670 |  |  |  |  |  | Activity [15]: 244%
COc1c(C#N)ccc2[nH]c(-c3cn4c(n3)[C@H](c3ccccc3Cl)C[C@@H](C)C4)cc12 (racemic) |  |  |  |  |  | 15 | 
COc1c(C#N)ccc2[nH]c(-c3nc4n(n3)CCCC4c3ccc(F)cc3C)cc12 (racemic) | 28 | 0.69 | 0.75 | 45 | -9 | 25 | 
COc1c(C#N)ccc2[nH]c(-c3cn4c(n3)[C@H](c3cc(C(F)(F)F)ccc3F)OCC4)cc12 | 74 | 16.3 | 10.6 | 35 | 41 | 41 | 
COCc1ccccc1[C@@H]1OCCn2cc(-c3cc4c(OC)c(C#N)ccc4[nH]3)nc21 | 85 |  |  |  |  | 110 | 
N#CCCNc1cc(Cc2c(Cl)cccc2Cl)nc(Nc2ccc(C#N)cc2)n1 | 680 |  |  |  |  |  | Activity [15]: 242%
CCc1cc(CCC#N)ccc1N1CCc2c(C)nc(Nc3ccc(C#N)cc3)nc21 | 780 |  |  |  |  |  | Activity [15]: 240%
COc1c(C#N)ccc2[nH]c(-c3nc4n(n3)CCO[C@@H]4c3ccccc3C(F)(F)F)cc12 | 295 |  |  |  |  | 603 | 
COc1c(C#N)ccc2[nH]c(-c3cn4c(n3)[C@H](c3ccc(F)cc3C)OCC4)cc12 | 16 | 6.9 | 9.2 | 45 | 122 | 23 | Drug uptake(free) [5]: 0.016 µM; Fu [13]: 0.23%
COc1cc(Nc2cccn3cc(-c4ccc(F)cc4)nc23)ccc1C#N | > 10000 |  |  |  |  |  | 
COc1c(C#N)ccc2[nH]c(-c3cn4c(n3)[C@H](c3ccccc3C(F)(F)F)OCC4)cc12 (single isomer, unassigned) | 19 | 16.4 | 8.4 | 73 | 10 | 18 | Drug uptake(free) [5]: 0.034 µM; Fu [13]: 0.21%
